Measured values from the EternaBench riboswitch data.

What was measured:
[1] = test system: MS2 coat protein; experiment: apparent Kd, MS2 coat protein; higher = weaker binding; RNA-MaP array; theophylline 2 mM where present
Outline: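 The apparent Kd comes from binding curves fitted cluster by cluster, filtered, and summarised as a median. Those curves followed SNAP-549-labelled MS2 coat protein from 0.7 or 1.5 nM, doubling to 3 µM, on Illumina sequencing-chip clusters where stalled E. coli RNA polymerase had transcribed the designs, without and then with constant ligand. The buffer was 100 mM Tris-HCl pH 7.5, 80 mM KCl, 4 mM MgCl2, BSA, DTT, yeast tRNA and Tween-20, and green signal was normalised to red-channel RNA signal and control-cluster median Fmax.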

[2] = test system: MS2 coat protein; experiment: apparent Kd, MS2 coat protein; higher = weaker binding; RNA-MaP array
Outline: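 The designed RNAs, transcribed from sequenced DNA templates on an Illumina sequencing chip, were incubated with fluorescently labeled MS2 coat protein at room temperature. Protein ranged from 1.5 nM to 3 μM, with 0.8–1.5 h incubation at the lowest and 10–20 min at the highest concentrations, in Tris-HCl pH 7.5 buffer with KCl, MgCl2, BSA, DTT, tRNA and Tween20, with or without input ligand. The median of per-cluster binding-curve fits gives the apparent Kd, and designs measured on fewer than 10 clusters were excluded.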

[3] = designed as: OFF switch for theophylline, no ligand
[4] = ligand present: theophylline, designed as: OFF switch for theophylline
[5] = designed as: ON switch for theophylline, no ligand
[6] = ligand present: theophylline, designed as: ON switch for theophylline
[7] = designed as: OFF switch for flavin mononucleotide, no ligand
[8] = ligand present: flavin mononucleotide, designed as: OFF switch for flavin mononucleotide
[9] = designed as: ON switch for flavin mononucleotide, no ligand
[10] = ligand present: flavin mononucleotide, designed as: ON switch for flavin mononucleotide

With “UAAACACAUGAGGAUCACCCAUGUCAUGAUACCAGUCAACAUGAGGACCCUUGGCAGCAUAAAAUGGGUAACAUGAGGAUCACCC” the “apparent Kd” value [1, 3] was 38.4 nM and the “apparent Kd” value [1, 4] was 112 nM.
“UGGAAAGCACAUGAGGAUCACCCAUGUGAUACCAGCUGAAACUAAGGCCCUUGGCAGCACAUGGUACCAACCCUUUGGUAGUCCA” was tested, and the “apparent Kd” value [1, 3] was 11.9 nM and the “apparent Kd” value [1, 4] was 50.5 nM.
In the case of “AUAUGAUCAUAUGAUACCAGAAAUGGUAUUCCUUUCUUUCUUACAUGAGGAUCACCCAUGUUCCCUUGGCAGCAUAUGAUCAUAU”, the “apparent Kd” value [1, 3] is reported as 174 nM and the “apparent Kd” value [1, 4] is reported as 193 nM.
For “AUAUUAGACCUGGAUACCAGCGACAUGAGGAUCACCCAUGUAUGUGCAUCAGCCAUGAUAUGCCCUUGGCAGCCACCGAGGUCGU”, the “apparent Kd” value [1, 3] was 13.6 nM and the “apparent Kd” value [1, 4] was 37.2 nM.
For “UAUAAAAUAACAGAUACCAGCGUGUUAUAAAACAUGAGGAUCACCCAUGUAGUGAUCAAGCGCCCUUGGCAGCUGGUAUUUUAUG”, the “apparent Kd” value [1, 5] was 79.3 nM and the “apparent Kd” value [1, 6] was 133 nM.
In the case of “UUAGAUAUGACGGAUACCAGCGUGUUGUAGAACAUGAGGAUCACCCAUGUAGUGAUCGUGCGCCCUUGGCAGCUGGUAUGUUUGG”, the “apparent Kd” value [1, 5] is reported as 250 nM and the “apparent Kd” value [1, 6] is reported as 898 nM.
In the case of “AUCGUACCUGAUGAUACCAGCAAUUGCUCGUGACAUGAGGAUCACCCAUGUGACCAGUGAUGCCCUUGGCAGCAUGGUCGGUGCA”, the “apparent Kd” value [1, 5] is reported as 97.1 nM and the “apparent Kd” value [1, 6] is reported as 13.3 nM.
With “ACGUCACGUUUACUCGUGGUUUCGAUCGAUACCAGUAGCGAGAGUUACCCUUGGCAGCGACAUGAGGAUCACCCAUGUGCGAAGA” the “apparent Kd” value [1, 3] was 11.8 nM and the “apparent Kd” value [1, 4] was 15.9 nM.
“UGACAUUGCUGCGAUACCAGACAUGAGGAUCACCCAUGUACCAAGGUAAGAAAAUAACAUGUCCCUUGGCAGCGCAGCAAUGUCU” was tested, and the “apparent Kd” value [1, 3] was 14.9 nM and the “apparent Kd” value [1, 4] was 284 nM.
With “AGCGACAUGCAUGAUACCAGCUACAUGAGGAUCACCCAUGUACGUCAGUAAUGACUGUGUAGCCCUUGGCAGCAUAGAGCAUGUU” the “apparent Kd” value [1, 3] was 17.4 nM and the “apparent Kd” value [1, 4] was 53.6 nM.
For “AACAGGGCUUCCACGAAGCCCUAAGGUGAUACCAGCACAUGUAAGUGCCCUUGGCAGCACGGUACAUGAGGAUCACCCAUGUAGA”, the “apparent Kd” value [1, 5] was 50.3 nM and the “apparent Kd” value [1, 6] was 366 nM.
With “UGACAUUGCUCAGAUACCAGACAUGAGGAUCACCCAUGUACCAAGGUAAGAAAAUAACAUGUCCCUUGGCAGCUGAGCAAUGUCU” the “apparent Kd” value [1, 3] was 16.2 nM and the “apparent Kd” value [1, 4] was 240 nM.
“AUUAUCAUGGUCAUAUAUAUAUCUUCAGAUACCAGACUAUAUUAAGUCCCUUGGCAGCUGUUACAUGAGGAUCACCCAUGUUAUA” was tested, and the “apparent Kd” value [1, 3] was 172 nM and the “apparent Kd” value [1, 4] was 43.5 nM.
With “GAUUGGCUAGGAUAUACAGUGUCUAAGUCGACACCGUGAUAACAUGAGGAUCACCCAUGUAGAAGGAGCACAAA” the “apparent Kd” value [2, 7] was 6.78 nM and the “apparent Kd” value [2, 8] was 11.4 nM.
“AUUACCCAAGGAUAUUGCAAUUGAGACAUGAGGAUCACCCAUGUACUUCCGGGUGUCAAUCAAGAAGGUGGAUGUU” was tested, and the “apparent Kd” value [2, 7] was 23.1 nM and the “apparent Kd” value [2, 8] was 20.9 nM.
With “AUGUCGGCAGGAUAUACUGGAACUUGACCCGUGAACACGAUACAUGAGGAUCACCCAUGUAGAAGGGCCUAAAA” the “apparent Kd” value [2, 7] was 11.5 nM and the “apparent Kd” value [2, 8] was 43.4 nM.
For “GCACGAGUAAGACCUGACUUCAACAAUGAUACCAGACUAGUAAACGUCCCUUGGCAGCAUCAGACAUGAGGAUCACCCAUGUGGC”, the “apparent Kd” value [2, 3] was 27 nM and the “apparent Kd” value [2, 4] was 29.4 nM.
“GAUAGUGAUCCGGGUUACAUGAGGAUCACCCAUGUUACAAAUAGAAGGUCAGAACAAAAUUGAAAGAAGGAUAUAUUUUCAUUG” was tested, and the “apparent Kd” value [2, 7] was 44.1 nM and the “apparent Kd” value [2, 8] was 39.6 nM.
With “UGGUACAUGAGGAUCACCCAUGUCCUCAUCCGAGGACCGGUACGGCCGCCACUCGAAAUUGCGAUCGGCACAAAACAAAUGCUUG” the “apparent Kd” value ([2]; designed as: ON switch for tryptophan, no ligand) was 142 nM and the “apparent Kd” value ([2]; ligand present: tryptophan, designed as: ON switch for tryptophan) was 143 nM.
“UAUUGGAUGACAGGAUAUCUACGAAGAAGUUGACAUGAGGAUCACCCAUGUAGGGUGUGGAGCAUAGAGAAGGGUCAGAACCUC” was tested, and the “apparent Kd” value [2, 7] was 702 nM and the “apparent Kd” value [2, 8] was 440 nM.
In the case of “ACAUGGAGGACAGGAUAUCCAUCUGGCCACCACGGAGAAGGGUCCACCCGACAUGAGGAUCACCCAUGUAUCAACGUGAUGAGU”, the “apparent Kd” value [2, 9] is reported as 23 nM and the “apparent Kd” value [2, 10] is reported as 18.1 nM.
For “AGUAAAGUAGAAGGAUAUCACGAACAUGAGGAUCACCCAUGUUAAGAUCGGCGUGAGACAACAGAUGAGAAGGACUAAUAUGCU”, the “apparent Kd” value [2, 7] was 10.9 nM and the “apparent Kd” value [2, 8] was 10.2 nM.
With “GGGAAACAUGAGGAUCACCCAUGUGUACAUAAGUAAGGAUAUAGAAGAGGUGACAGUGGUCUAGAAGGUACAACAC” the “apparent Kd” value [2, 9] was 65.6 nM and the “apparent Kd” value [2, 10] was 46.4 nM.
For “AGGAGACAUGAGGAUCACCCAUGUCCAGAUACCAGAAUGUCUUUGUUCCCUUGGCAGCUGUGGAAAUCUGACCUGCCUCGGUCUG”, the “apparent Kd” value [2, 5] was 14.2 nM and the “apparent Kd” value [2, 6] was 15.7 nM.
For “UAAUUCAGGGAGAAGGUCUGAUCGUAACAUGCAGAAGGAUAUCCCAAUAACAUGAGGAUCACCCAUGUUUUGUUAUGCGUCAAC”, the “apparent Kd” value [2, 9] was 83 nM and the “apparent Kd” value [2, 10] was 19.8 nM.
For “UAAGACGGGCGAGGAUAUACGAACUGGGUCAAAGUAGAAGGCGCGAGUCAUUGUUAUAAUCCAACAUGAGGAUCACCCAUGUCU”, the “apparent Kd” value [2, 9] was 91.6 nM and the “apparent Kd” value [2, 10] was 15.6 nM.
